Hit rate of the full screen: of about 2,500 compounds, about 460 (18%) were called active.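 Rule for the calls: active = mean activation above a cutoff of low control average plus 3 SD from the earlier screen (cut at about 12% in these data); inactive = the rest.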 Not all results are given here.

The assay in a line: compound fluorescence interference without thin filaments, confirmation, artefact control for cardiac RTF calcium sensitizer project, biochemical (AID 504382). To be noted: IANBD fluorescence interference counterscreen, buffer, EC20 Ca2+; at 7.2 µM; hits give high values; scaled: EC20 calcium 0, EC100 calcium 100. In a few lines:
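Doses – one dose of 7.2 µM, 0.7% DMSO · Buffer or medium – MOPS/KCl/MgCl2/EGTA/NTA/DTT buffer, pH 7.2 · Probe or stimulus – Ca2+ fixed at EC20, 0.472 mM · Measured by – fluorescence intensity, excitation 480 nm, emission 540 nm · Read-out – fluorescence interference versus control range · Timing – 15 min compound exposure at 25 °C · Replication – triplicate wells per compound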
For the compound `Cc1cc(C)n(NC(=S)NC2CCCCC2)c(=O)c1C#N`, the fluorescence artifact activation is -0.01% (inactive).
In the case of `CCOC(=O)c1cnc(SC)nc1Oc1cccc(NS(=O)(=O)c2ccc(Cl)cc2)c1` it was 0.07% (inactive); in that of `CCOc1ccc(-n2c(SCC(=O)Nc3ccc(OC)cc3OC)nc3c(c2=O)SCC3)cc1`, 0.76% (inactive).
The value for `COc1ccc(N(C(=O)c2ccc(C)cc2)S(=O)(=O)c2cccs2)cc1` was 54.9% (active); that for `Cc1cccn2c(=O)c(/C=C3\SC(=S)N(CC(C)C)C3=O)c(NCCCOC(C)C)nc12` was 17.1% (active); that for `COc1ccccc1-[n+]1c(C)cc(/C=C2\Sc3ccccc3N2C)cc1C` was 0.15% (inactive).
In the case of `COc1ccc(-n2nnnc2SCC(=O)c2cc3ccccc3o2)cc1` it was 12.4% (active); in that of `CCOC(=O)N1CCC(Nc2nc3ccccc3nc2NS(=O)(=O)c2ccc(Cl)cc2)CC1`, -0.02% (inactive).
As to `N=c1n(Cc2ccccc2)c2ccccc2n1CC(O)c1ccco1` (configuration not stated), the fluorescence artifact activation is 7.18% (inactive).
Take `Cc1ccc(C(C(=O)NC2CCCC2)N(C(=O)Cc2cccs2)c2cccc(C)c2C)o1` (configuration not stated): the fluorescence artifact activation is 0% (inactive).
In the case of `Oc1sc(C=Nc2ccccc2)c2ccccc12` it was -0.05% (inactive); in that of `COc1ccc(OC)c2[nH]c(=O)c(CCNS(=O)(=O)c3ccc(Cl)cc3)cc12`, -0.04% (inactive).
In the case of `Cc1cnc(C(=O)Nc2nnc(SCc3c(Cl)cccc3Cl)s2)cn1` it was 1.18% (inactive); in that of `CCC1(CC)C(=O)Nc2ccccc21`, -0.02% (inactive); in that of `COc1ccc2c(n1)Sc1nc3ccccc3nc1N2`, 0.01% (inactive).
As for `COc1ccc(C2C(C#N)=C(N)SC(N)=C2C#N)cc1OC`, the fluorescence artifact activation is 0.15% (inactive).
In the case of `COc1ccc(C2NN=C(c3c[nH]c4ccccc34)C2O)cc1` (configuration not stated) it was 8.63% (inactive); in that of `O=C1c2c(O)cc(O)cc2O[C@@]12c1c(cc(O)c3c1O[C@H](c1ccc(O)cc1)[C@@H](O)C3)O[C@@H]2c1ccc(O)cc1`, 0% (inactive).
The value for `CC(=O)Nc1ccc(N=Cc2nc(-c3ccc(C)cc3)oc2O)cc1` was 8.23% (inactive).
Consider `O=C(NN1C(=O)/C(=C/c2ccc(O)cc2)SC1=S)c1ccccc1O`, for which the fluorescence artifact activation is 0.14% (inactive).
The value for `O=C(Nc1ccc2c(c1)OCO2)c1ccc2c(c1)OCO2` was 8.95% (inactive); that for `COCCCn1c(=O)/c(=C\c2cccc(OC)c2OC)s/c1=C(/C#N)C(=O)Nc1ccc(C(=O)O)cc1` was 2.82% (inactive).
Turning to `NS(=O)(=O)c1ccc(NC(=O)COc2ccc(C(=O)c3ccc(F)cc3)cc2)cc1`, the fluorescence artifact activation is 545% (active).
In the case of `COc1ccc(-c2nn(CCC(=O)O)cc2/C=C2\SC(N)=NC2=O)cc1` it was 0% (inactive).
In the case of `Cc1cc(Cl)ccc1OCC(=O)NCCOc1nc(N2CCOCC2)nc(N2CCOCC2)n1` it was 0.1% (inactive); in that of `CCC(=O)Nc1ccc(NC(=S)NC(=O)c2oc3ccccc3c2C)cc1`, 0.25% (inactive); in that of `COc1cc(OC)cc(C(=O)NCC(=O)OC2CCOC2=O)c1` (configuration not stated), 6.1% (inactive).

Values taken from PubChem BioAssay AID504382 (The Scripps Research Institute Molecular Screening Center, 2011).
